Consider one molecule from ChEMBL document CHEMBL4028911, “Discovery of a Small-Molecule Bromodomain-Containing Protein 4 (BRD4) Inhibitor That Induces AMP-Activated Protein Kinase-Modulated Autophagy-Associated Cell Death in Breast Cancer” (J Med Chem, 2017).

Data set [1] deals with T1, Bromodomain-containing protein 4 (Homo sapiens, UniProt O60885). Kind of data set: Inhibition of BRD4 in human MCF7 cells assessed as increase in ATG13 phosphorylation at ser318 at 1.5 uM up to 36 hrs by Western blot analysis. The data set is classed as cell-based. A digest of the protocol:
(§1)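 MCF-7 (1.5 μM) or MDA-MB-231 (3 μM) cells treated for indicated times. Adherent and floating cells lysed in RIPA with 1 mM PMSF. Equal protein run on 10-15% SDS-PAGE, blotted to PVDF, blocked in milk or BSA, HRP/ECL detection. β-actin loading control.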
(In general: Immunoblotting shows a protein as a band on a membrane.)

The test system of data set [2] is MDA-MB-231. The data set can be described thus: Induction of autophagy in human MDA-MB-231 cells assessed as upregulation of beclin1 expression at 3 uM measured up to 36 hrs by Western blot analysis. The format is functional, cell-based. A digest of the protocol:
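MDA-MB-231 cells (DMEM, 10% FBS, 37 °C, 5% CO2) exposed to 3 μM for indicated times. Adherent and floating cells collected, lysed in RIPA with 1 mM PMSF at 4 °C for 1 h. Protein quantified by DC assay, resolved on 10-15% SDS-PAGE, blotted to PVDF, ECL detection.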

Data set [3] has as its system MCF7. Kind of data set: Antitumor activity against human MCF7 cells xenografted in ig dosed nude BALB/c mouse assessed as tumor growth inhibition administered once a day for 24 days measured every 3 days relative to control. The format is functional, organism-based. A digest of the protocol: (§2)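 Female BALB/c nude mice, 6-8 weeks, 20-22 g, injected subcutaneously with 5×10^6 MCF-7 or MDA-MB-231 cells. At 100 mm³ tumor volume (V = L×W²/2), split into four groups: 25, 50 or 100 mg/kg intragastric once daily for 24 or 27 days, or vehicle. Tumor volume and body weight measured every 3 days; tumors excised and weighed at end. MCF-7 n=7, MDA-MB-231 n=6 per group.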
On the technique in general: Xenograft models place foreign cells or tissue in a host animal.

Data set [4] has as its system MCF7. Kind of data set: Antiproliferative activity against human MCF7 cells after 24 hrs by MTT assay. The format is functional, cell-based. The following applies: MCF7, 24 h. Background: Tetrazolium dyes change colour on reduction, which living cells bring about.
Data set [5] deals with MCF7. Kind of data set: Induction of autophagy in human MCF7 cells assessed as downregulation of p62/SQSTM1 expression at 1.5 uM in presence of ATG5 siRNA by Western blot analysis. The format is functional, cell-based.
Data set [6] addresses T1, Bromodomain-containing protein 4. Kind of data set: Inhibition of BRD4 in human MDA-MB-231 cells assessed as downregulation of mTOR phosphorylation at ser244 at 3 uM measured up to 36 hrs by Western blot analysis. The data set is classed as cell-based. A digest of the protocol: as §1
Data set [7] relates to MCF7. Kind of data set: Antitumor activity against CM-Dil-labeled human MCF7 cells implanted in transgenic zebrafish embryos assessed as tumor growth inhibition at 12.5 to 50 uM dosed via sterile dechlorinated tap water and measured on fifth day after implantation by fluorescence assay. The format is functional, organism-based.
A further data set concerns MDA-MB-468. The data set can be described thus: Induction of autophagy in human MDA-MB-468 cells assessed as upregulation of beclin1 expression measured up to 48 hrs by Western blot analysis. The format is functional, cell-based.
Data set [8] concerns MDA-MB-231. The data set can be described thus: Induction of autophagy in human MDA-MB-231 cells assessed as cytoplasmic vacuolization at 3 uM by electron microscopy. The data set is classed as functional, cell-based. A digest of the protocol: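 MCF-7 (1.5 µM) or MDA-MB-231 (3 µM) cells treated for indicated times. Cytoplasmic vacuoles examined by transmission electron microscopy.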

The subject of data set [9] is MDA-MB-231. Kind of data set: Antiproliferative activity against human MDA-MB-231 cells after 24 hrs by MTT assay. The format is functional, cell-based. The following applies: MDA-MB-231, 24 h.
In data set [10] the test system is MDA-MB-231. Kind of data set: Antitumor activity against human MDA-MB-231 cells xenografted in nude BALB/c mouse assessed as reduction in tumor weight at 25 to 100 mg/kg, ig administered once a day for […] measured every 3 days relative to control. The data set is classed as functional, organism-based. A digest of the protocol:
as §2

Data set [11] addresses T1, Bromodomain-containing protein 4. The data set can be described thus: Inhibition of BRD4 interaction with p53 in human MDA-MB-231 cells at 3 uM by co-immunoprecipitation assay. The data set is classed as cell-based. Summed up:
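Cells lysed in RIPA buffer (40 mM Tris-HCl pH 7.5, 150 mM NaCl, 0.5% NP-40, 5% glycerol, 10 mM NaF, protease inhibitors). Lysates incubated overnight at 4 °C with BRD4 or p53 antibody plus protein A/G beads, washed 3 times, resolved on 10% SDS-PAGE and blotted for AMPKα or p53.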

For data set [12], the system named is MCF7. The data set can be described thus: Inhibition of BRD4 protein expression in human MCF7 cells at 1.5 uM measured up to 36 hrs by Western blot analysis. The data set is classed as functional, cell-based. Summed up: as §1
For data set [13], the system named is MCF7. Kind of data set: Effect on AKT expression in human MCF7 cells at 1.5 uM measured up to 36 hrs by Western blot analysis. The following applies: mcf7, 36 h. The format is ADME, cell-based. A digest of the protocol: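 MCF-7 (1.5 µM) or MDA-MB-231 (3 µM) cells treated for indicated times. Adherent and floating cells lysed in RIPA with 1 mM PMSF, 4°C for 1 h. Equal protein run on 10-15% SDS-PAGE, transferred to PVDF, blocked with milk or BSA, probed with primary then HRP secondary antibodies, ECL detection; β-actin as loading control.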

In data set [14] the test system is MCF7. The data set can be described thus: Antitumor activity against human MCF7 cells xenografted in nude BALB/c mouse assessed as reduction in tumor weight at 25 to 100 mg/kg, ig administered once a day for 24 days measured every 3 days relative to control. The format is functional, organism-based. Summed up:
as §2

pIC50: −log10 of the molar value. Active and inactive are the calls of the source. The calls are words filed in the database; no cut-off is given here.

Consider `Cc1cc(-c2nc3sc4c(c3c(=O)[nH]2)CCN(C)C4)cc(C)c1O`, for which the inhibition result (in data set [1]; in data set [6]; in the data set on MCF7 [12]) was “Active” each time. Besides, the outcome with MDA-MB-231 [2], in the data set with MDA-MB-231 [8], in the data set on MDA-MB-231 [10] and in the data set with MCF7 [14] was Active. Further, the TGI entry in the data set with MCF7 [3] is “Dose-dependent effect”. The negative-log IC50 (pIC50) (in general, the negative decadic logarithm of the IC50, by convention in mol/L) in the data set on MCF7 [4] is 5.79; with MDA-MB-231 [9], 5.49. Further, the result in the data set on MCF7 [5] and in the data set with MDA-MB-468 was inactive. In the data set with MCF7 [7], the TGI result was “Active”. For the same molecule, the inhibition entry in data set [11] was “inactive”. Besides, the Activity result with MCF7 [13] was “Non-Toxic”.
